# How the values were obtained:
# [1] = [14C] ADME study in male albino CD1 mice; type: in vivo, mouse
# Outline: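 Male albino CD1 mice received one oral dose of 50 mg/kg (5 MBq/kg) [14C]-labelled test compound. Blood and plasma were counted for total radioactivity. Urine and faeces were collected for excretion balance, and plasma, urine and faeces were used for metabolite profiling.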
# CYP3A4 [2] = target: CYP3A4 (Homo sapiens, UniProt P08684); assay: biochemical; type: in vitro ADME
# [3] = Animal and human ADME studies, summary of excretion; type: in vivo; conditions: animal and human ADME studies (Abstract)
# [4] = First-in-human study Part 3, 100-mg SDD tablet food effect; type: in vivo; conditions: plasma, oral, 200 mg; for AUC: AUC0‐last; for AUC / Cmax: single 200 mg dose of 100‐mg SDD tablets; for half-life: t1/2, single 200 mg dose of 100‐mg SDD tablets
# CYP2C19 = CYP2C19 (Homo sapiens, UniProt P33261); assay: Cytochrome P450 inhibition; type: in vitro ADME
# Chain of CYP2C19 (P33261 whole entry): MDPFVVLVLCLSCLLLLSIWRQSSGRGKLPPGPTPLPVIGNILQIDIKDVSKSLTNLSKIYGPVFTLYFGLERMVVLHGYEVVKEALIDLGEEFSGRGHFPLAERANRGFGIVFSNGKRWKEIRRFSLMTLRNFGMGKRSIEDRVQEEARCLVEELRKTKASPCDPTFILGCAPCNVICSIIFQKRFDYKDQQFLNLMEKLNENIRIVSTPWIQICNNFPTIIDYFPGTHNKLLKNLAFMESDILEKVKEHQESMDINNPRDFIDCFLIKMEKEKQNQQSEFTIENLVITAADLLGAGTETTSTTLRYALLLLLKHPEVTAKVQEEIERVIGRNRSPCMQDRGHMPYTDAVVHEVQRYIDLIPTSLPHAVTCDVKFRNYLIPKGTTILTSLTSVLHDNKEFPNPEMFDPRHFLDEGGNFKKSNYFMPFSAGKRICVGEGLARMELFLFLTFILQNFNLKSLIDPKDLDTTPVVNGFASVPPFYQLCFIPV
# BCRP = target: T1, BCRP (Homo sapiens, UniProt Q9UNQ0); assay: ABC transporter inhibition, inside-out vesicles; type: in vitro ADME
# T1 sequence (Q9UNQ0 1-655): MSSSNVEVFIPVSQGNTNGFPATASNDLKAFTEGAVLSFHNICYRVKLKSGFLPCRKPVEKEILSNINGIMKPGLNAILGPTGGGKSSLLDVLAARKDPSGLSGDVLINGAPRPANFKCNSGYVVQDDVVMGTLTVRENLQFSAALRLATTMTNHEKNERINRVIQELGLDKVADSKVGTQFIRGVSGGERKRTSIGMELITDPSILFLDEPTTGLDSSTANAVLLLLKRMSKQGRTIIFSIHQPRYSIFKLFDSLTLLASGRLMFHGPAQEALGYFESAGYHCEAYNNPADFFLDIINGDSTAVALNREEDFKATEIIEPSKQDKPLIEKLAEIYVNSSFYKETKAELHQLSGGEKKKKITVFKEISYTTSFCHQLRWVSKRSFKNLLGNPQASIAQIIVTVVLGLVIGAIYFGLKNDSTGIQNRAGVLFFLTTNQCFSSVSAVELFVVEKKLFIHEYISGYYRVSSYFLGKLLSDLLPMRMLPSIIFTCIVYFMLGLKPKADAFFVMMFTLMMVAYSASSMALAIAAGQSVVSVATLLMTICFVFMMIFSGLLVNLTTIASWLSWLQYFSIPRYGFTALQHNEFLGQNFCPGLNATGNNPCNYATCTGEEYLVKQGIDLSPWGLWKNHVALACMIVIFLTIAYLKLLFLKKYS
# Outline: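 Inhibition of human BCRP transport was measured in inside-out membrane vesicles prepared from cells overexpressing the human ABC transporter.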
# [5] = First-in-human study, single ascending dose; type: in vivo
# DDI perpetrator study = type: in vivo; conditions: human, plasma, oral, 400 mg
# CYP3A5 = CYP3A5 (Homo sapiens, UniProt P20815); assay: Cytochrome P450 inhibition; type: in vitro ADME
# Chain of CYP3A5 (P20815 whole entry): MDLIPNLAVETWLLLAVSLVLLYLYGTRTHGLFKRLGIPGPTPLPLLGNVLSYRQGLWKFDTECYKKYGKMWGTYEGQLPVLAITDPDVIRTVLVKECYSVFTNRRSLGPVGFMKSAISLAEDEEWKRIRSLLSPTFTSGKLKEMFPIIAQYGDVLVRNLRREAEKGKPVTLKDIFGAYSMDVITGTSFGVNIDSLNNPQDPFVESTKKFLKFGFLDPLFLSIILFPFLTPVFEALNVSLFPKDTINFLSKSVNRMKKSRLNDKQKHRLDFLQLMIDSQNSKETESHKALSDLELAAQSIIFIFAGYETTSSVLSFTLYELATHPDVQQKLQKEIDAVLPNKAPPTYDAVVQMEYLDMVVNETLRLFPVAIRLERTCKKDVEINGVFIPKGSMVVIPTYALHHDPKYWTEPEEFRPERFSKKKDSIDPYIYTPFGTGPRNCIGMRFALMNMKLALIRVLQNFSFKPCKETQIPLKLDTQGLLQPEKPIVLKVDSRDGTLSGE
# liver fat = conditions: patients with presumed MASH; cited from earlier work
# CYP3A4 [6] = type: in vitro ADME, human; conditions: up to 10 µM
# CYP3A4 [7] = conditions: miricorilant 400 mg once daily as perpetrator
# [8] = First-in-human study, multiple ascending dose; type: in vivo; conditions: for half-life: human, plasma, oral
# [9] = 28-day Good Laboratory Practice toxicology study; type: in vivo, mouse; conditions: mice
# CYP2C9 = CYP2C9 (Homo sapiens, UniProt P11712); assay: Cytochrome P450 inhibition; type: in vitro ADME
# Chain of CYP2C9 (P11712 whole entry): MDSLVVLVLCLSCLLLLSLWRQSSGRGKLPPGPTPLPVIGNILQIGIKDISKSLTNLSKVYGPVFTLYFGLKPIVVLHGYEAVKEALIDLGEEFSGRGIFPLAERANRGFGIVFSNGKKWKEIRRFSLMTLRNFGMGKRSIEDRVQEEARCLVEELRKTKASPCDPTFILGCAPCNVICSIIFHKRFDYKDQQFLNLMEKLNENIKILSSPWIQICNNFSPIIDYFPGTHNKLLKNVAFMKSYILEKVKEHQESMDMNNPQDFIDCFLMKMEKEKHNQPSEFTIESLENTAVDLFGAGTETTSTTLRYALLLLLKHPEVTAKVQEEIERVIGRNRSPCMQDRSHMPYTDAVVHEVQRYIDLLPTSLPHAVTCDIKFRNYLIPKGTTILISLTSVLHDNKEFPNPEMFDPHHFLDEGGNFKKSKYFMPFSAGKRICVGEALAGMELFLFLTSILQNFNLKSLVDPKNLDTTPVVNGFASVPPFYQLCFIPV
# OATP1B1 = target: T2, OATP1B1 (Homo sapiens, UniProt Q9Y6L6); assay: Transporter substrate assessment; type: in vitro ADME
# T2 sequence (Q9Y6L6 1-691): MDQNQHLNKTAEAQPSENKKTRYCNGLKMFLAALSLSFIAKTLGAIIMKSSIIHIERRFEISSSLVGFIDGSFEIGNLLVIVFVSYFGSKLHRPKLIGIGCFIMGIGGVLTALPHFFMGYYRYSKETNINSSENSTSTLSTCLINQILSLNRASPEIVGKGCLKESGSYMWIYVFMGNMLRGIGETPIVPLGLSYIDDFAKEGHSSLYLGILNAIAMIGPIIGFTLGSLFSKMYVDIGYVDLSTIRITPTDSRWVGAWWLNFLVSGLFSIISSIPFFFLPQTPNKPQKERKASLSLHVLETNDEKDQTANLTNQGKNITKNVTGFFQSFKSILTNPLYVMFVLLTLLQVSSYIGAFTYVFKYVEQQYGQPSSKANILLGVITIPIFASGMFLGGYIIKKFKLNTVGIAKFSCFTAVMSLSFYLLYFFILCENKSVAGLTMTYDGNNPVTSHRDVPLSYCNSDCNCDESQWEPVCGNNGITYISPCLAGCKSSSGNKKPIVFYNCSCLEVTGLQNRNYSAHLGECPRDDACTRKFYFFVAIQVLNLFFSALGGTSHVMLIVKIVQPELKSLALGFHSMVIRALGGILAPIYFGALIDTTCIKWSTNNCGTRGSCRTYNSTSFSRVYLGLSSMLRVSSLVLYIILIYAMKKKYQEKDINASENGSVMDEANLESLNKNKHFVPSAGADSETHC
# Chain of CYP3A4 (Homo sapiens, UniProt P08684) (P08684 whole entry): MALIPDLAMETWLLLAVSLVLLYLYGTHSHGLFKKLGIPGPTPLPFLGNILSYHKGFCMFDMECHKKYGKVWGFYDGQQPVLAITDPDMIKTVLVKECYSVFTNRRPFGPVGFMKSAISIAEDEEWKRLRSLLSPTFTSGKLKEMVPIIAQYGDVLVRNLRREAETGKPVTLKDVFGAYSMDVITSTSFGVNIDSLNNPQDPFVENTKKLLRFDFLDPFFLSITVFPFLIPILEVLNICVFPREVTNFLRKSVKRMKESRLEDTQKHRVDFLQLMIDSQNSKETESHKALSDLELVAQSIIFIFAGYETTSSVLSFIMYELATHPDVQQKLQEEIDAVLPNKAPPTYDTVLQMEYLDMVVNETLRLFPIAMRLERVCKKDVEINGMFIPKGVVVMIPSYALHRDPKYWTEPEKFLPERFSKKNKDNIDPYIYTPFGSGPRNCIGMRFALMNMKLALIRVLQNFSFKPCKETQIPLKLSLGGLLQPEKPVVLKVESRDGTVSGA
structure (smiles),measurement,setting,value
O=c1[nH]c(=O)c(Cc2cccc(C(F)(F)F)c2)c([C@H]2CC[C@H](c3ccccc3)CC2)[nH]1 [miricorilant],recovery of radioactivity,[1]; by 24 h postdose,quantitative recovery
same,elimination of radioactivity in urine,[1]; single oral 50 mg/kg,0.13% ± 0.04%
same,fecal elimination of radioactivity,[1]; single oral 50 mg/kg,98.7% ± 2.48%
same,share of total radioactivity in plasma,[1]; single oral 50 mg/kg,69%
same,IC50,CYP3A4 [2],3.4 µM
same,time dependence of CYP3A4 inhibition,CYP3A4 [2],not time dependent
same,total radioactivity recovered in urine,[3],< 5%
same,AUC,"[4]; Fasted, geometric mean (%CV)",1620 ng·h/mL
same,AUC,"[4]; Fed, geometric mean (%CV)",3560 ng·h/mL
same,Cmax,"[4]; Fasted, geometric mean (%CV)",105 ng/mL
same,Cmax,"[4]; Fed, N = 6, geometric mean (%CV)",184 ng/mL
same,half-life,"[4]; Fasted, geometric mean (%CV)",21.1 h
same,half-life,"[4]; Fed, geometric mean (%CV)",19.6 h
same,inhibition of CYP2C19,CYP2C19,No inhibition
same,IC50,BCRP,0.48 µM
same,"increase in AUC0‐last, fed versus fasted",[5]; 900 mg SDD suspension,approximately 3.34 fold
same,"increase in Cmax, fed versus fasted",[5]; 900 mg SDD suspension,approximately 2.45 fold
same,increase in AUC on administration with food,"[5]; Discussion, dose and formulation not stated",2.3 fold
same,half-life,"[5]; human, plasma, oral, half‐life, single doses, healthy subjects",~20 h
same,AUC,DDI perpetrator study,11400 ng·h/mL
same,Cmax at 10 study day,DDI perpetrator study,895 ng/mL
same,Tmax at 10 study day,DDI perpetrator study,4 h
same,half-life at 10 study day,DDI perpetrator study,12.2 h
same,inhibition of CYP3A5,CYP3A5,No inhibition
same,effect on liver fat,liver fat,rapid and substantial reduction of liver fat
same,highest observed CYP3A4 induction,"CYP3A4 [6]; one of three donors, concentration-dependent",6.5 fold
same,CYP3A4 induction,CYP3A4 [6]; two of three donors,no indication of CYP3A4 induction
same,clinical inhibition of CYP3A4,CYP3A4 [7],does not inhibit
same,average increase in Cmax and AUC0‐last per doubling of the dose,"[8]; 150, 450, 900 mg once daily, day 1",1.92 fold
same,half-life,[8],~20 h
same,half-life,[8]; 150 mg,21.6 h
same,half-life,[8]; 450 mg,21.2 h
same,half-life,[8]; 900 mg,19.4 h
same,accumulation ratio for Cmax,[8]; repeated daily dosing (Discussion/Conclusions),≈ 1.5 fold
same,adverse effects in 28‐day toxicology study,[9],No adverse effects
same,IC50,CYP2C9,7.7 µM
same,time dependence of CYP2C9 inhibition,CYP2C9,not time dependent
same,Substrate of OATP1B1,OATP1B1,not a substrate
